In ChEMBL document CHEMBL4024793, “Development of Stem-Cell-Mobilizing Agents Targeting CXCR4 Receptor for Peripheral Blood Stem Cell Transplantation and Beyond” (J Med Chem, 2018):

Columns and labels:
[1] = AUC (0 to 4 hrs) in C57BL/6 mouse at 6 mg/kg, sc measured up to 4 hrs post dose by LC-MS/MS analysis; type: ADME, organism-based; parameters: dose 6 mg/kg, time < 4 hr, route subcutaneous; settings: in vivo
Summary of the method: (§1)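 Male C57BL/6 mice (23.4–25.4 g), quarantined one week, non-fasted, n = 3; single SC dose of 6 mg/kg in 100% saline. Blood taken by cardiac puncture at 0, 0.03, 0.08, 0.25, 1, 1.5, 2 and 4 h and stored at -80 °C. Plasma analysed by LC–MS/MS; parameters from non-compartmental analysis; mean ± SD.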

[2] = Cmax in C57BL/6 mouse at 6 mg/kg, sc measured up to 4 hrs post dose by LC-MS/MS analysis; type: ADME, organism-based; parameters: dose 6 mg/kg, route subcutaneous; settings: in vivo; summary of the method: as §1
[3] = Half life in C57BL/6 mouse at 6 mg/kg, sc measured up to 4 hrs post dose by LC-MS/MS analysis; type: ADME, organism-based; settings: in vivo; summary of the method: as §1
[4] = biological target: C-X-C chemokine receptor type 4 (Homo sapiens, UniProt P61073); assay: Displacement of [125I]CXCL12 from human CXCR4 expressed in HEK293 cell membranes after 1.5 hrs by Topcount method
[5] = Acute toxicity in sc dosed C57BL/6 mouse assessed as maximum tolerated dose by measuring mortality; type: organism-based; settings: in vivo
Summary of the method: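 Male C57BL/6 or ICR mice (n = 3/group) dosed subcutaneously with escalating doses, low to high; MTD taken as highest dose giving zero mortality (0/3).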

Sequence of C-X-C chemokine receptor type 4 (P61073 whole entry): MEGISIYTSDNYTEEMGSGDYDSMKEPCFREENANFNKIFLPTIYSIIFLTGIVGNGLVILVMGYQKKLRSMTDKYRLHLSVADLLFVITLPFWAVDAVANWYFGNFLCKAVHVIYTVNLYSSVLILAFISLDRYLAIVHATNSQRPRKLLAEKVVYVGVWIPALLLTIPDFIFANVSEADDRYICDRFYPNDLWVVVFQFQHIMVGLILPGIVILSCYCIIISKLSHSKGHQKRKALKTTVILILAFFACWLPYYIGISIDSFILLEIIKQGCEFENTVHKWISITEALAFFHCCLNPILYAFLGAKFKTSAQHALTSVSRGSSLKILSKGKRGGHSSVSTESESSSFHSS

SMILES | AUC(0-t) at 4 h [1] | Cmax [2] | half-life [3] | IC50 [4] | MTD [5]
c1cc(CN2CCCNCCNCCCNCC2)ccc1CN1CCCNCCNCCCNCC1 [PLERIXAFOR] | 7150 ng·h/mL | 6200 ng/mL | 1.4 h | – | –
Cc1cc(N(C)C2CCN(C(=O)CCNCC(=O)O)CC2)nc(NCc2cn(CCCNCCCNC3CCCCC3)nn2)n1 | – | – | – | 97.6 nM | 50 mg/kg
Cc1cc(NC2CCN(C(=O)CC[C@H](N)C(=O)O)CC2)nc(NCc2cn(CCCNCCCNC3CCCCC3)nn2)n1 | – | – | – | 71.1 nM | 50 mg/kg
CCc1cc(NC2CCN(C(=O)CCNCC(=O)O)CC2)nc(NCc2cn(CCCNCCCNC3CCCCC3)nn2)n1 | – | – | – | 72 nM | 50 mg/kg
c1cc(NC2CCNCC2)nc(NCc2cn(CCCNCCCNC3CCCCC3)nn2)n1 | – | – | – | 34.1 nM | 10 mg/kg
Cc1cc(NC2CCNCC2)nc(NCc2cn(CCCNCCCNC3CCCCC3)nn2)n1 | – | – | – | 23.9 nM | 10 mg/kg
Cc1cc(NC2CCN(CCCCC(=O)O)CC2)nc(NCc2cn(CCCNCCCNC3CCCCC3)nn2)n1 | – | – | – | 93 nM | 75 mg/kg
Cc1cc(NC2CCN(CCC(=O)O)CC2)nc(NCc2cn(CCCNCCCNC3CCCCC3)nn2)n1 | – | – | – | 81.8 nM | 75 mg/kg
Cc1cc(NC2CCN(CCC#N)CC2)nc(NCc2cn(CCCNCCCNC3CCCCC3)nn2)n1 | – | – | – | 72.1 nM | 20 mg/kg
CCc1cc(NC2CCNCC2)nc(NCc2cn(CCCNCCCNC3CCCCC3)nn2)n1 | – | – | – | 46.8 nM | 10 mg/kg
Cc1cc(NC2CCN(C(=O)CCCC(=O)O)CC2)nc(NCc2cn(CCCNCCCNC3CCCCC3)nn2)n1 | – | – | – | 158 nM | 50 mg/kg
Clc1cc(NC2CCNCC2)nc(NCc2cn(CCCNCCCNC3CCCCC3)nn2)n1 | – | – | – | 708 nM | 10 mg/kg
CC(C)c1cc(NC2CCNCC2)nc(NCc2cn(CCCNCCCNC3CCCCC3)nn2)n1 | – | – | – | 61.1 nM | 10 mg/kg
Cc1cc(NC2CCN(C(=O)CCNCCC(=O)O)CC2)nc(NCc2cn(CCCNCCCNC3CCCCC3)nn2)n1 | – | – | – | 72.2 nM | 50 mg/kg
Cc1cc(NC2CCN(C(=O)CNCCC(=O)O)CC2)nc(NCc2cn(CCCNCCCNC3CCCCC3)nn2)n1 | – | – | – | 82.6 nM | 100 mg/kg
Cc1cc(NC2CCN(C(=O)CCNCP(=O)(O)O)CC2)nc(NCc2cn(CCCNCCCNC3CCCCC3)nn2)n1 | – | – | – | 91.6 nM | 100 mg/kg
COc1cc(NC2CCNCC2)nc(NCc2cn(CCCNCCCNC3CCCCC3)nn2)n1 | – | – | – | 473 nM | 10 mg/kg
FC(F)(F)c1cc(NC2CCNCC2)nc(NCc2cn(CCCNCCCNC3CCCCC3)nn2)n1 | – | – | – | 860 nM | 10 mg/kg
Cc1cc(NC2CCN(C(=O)CCCNCC(=O)O)CC2)nc(NCc2cn(CCCNCCCNC3CCCCC3)nn2)n1 | – | – | – | 88.5 nM | 75 mg/kg
O=C(O)CNCCC(=O)N1CCC(Nc2ccnc(NCc3cn(CCCNCCCNC4CCCCC4)nn3)n2)CC1 | – | – | – | 399 nM | 100 mg/kg
Cc1cc(NC2CCN(C(=O)CCNCCP(=O)(O)O)CC2)nc(NCc2cn(CCCNCCCNC3CCCCC3)nn2)n1 | – | – | – | 147 nM | –
Cc1cc(NC2CCN(CCC(N)=O)CC2)nc(NCc2cn(CCCNCCCNC3CCCCC3)nn2)n1 | – | – | – | 25.6 nM | 20 mg/kg
CCCN1CCC(Nc2cc(C)nc(NCc3cn(CCCNCCCNC4CCCCC4)nn3)n2)CC1 | – | – | – | 47.8 nM | 10 mg/kg
